Compound activity deposited in PubChem by The Scripps Research Institute Molecular Screening Center.
V1aR counter: agonists of human V1a receptor, primary screen, counter-screen for OXTR agonist project, fluorescence, CHO-V1R cells; Vasopressin V1a receptor (Homo sapiens), P37288; Fluo-8 calcium fluorescence, agonist mode; 0% DMSO, 100% 3 nM vasopressin; activation, % at 3 µM; actives 0.25% (n = 320,000); AID 2797, 2010;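 active = activation above the mean activation of all tested compounds plus 3 SD, per screening run, cut at about 20% in these data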;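 also: signal is peak over basal fluorescence ratio across a 100 second FLIPR read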
OX1R antag-1: antagonists of human orexin 1 receptor (OX1R); OX1R-expressing cells, FRET antagonist read-out; inhibition, % at 6.6 µM; actives 1.8% (n = 330,000); Orexin/Hypocretin receptor type 1 (Homo sapiens), O43613; in the data active = inhibition mostly above about 38%, no sharp cut-off; inactive = mostly below about 40%;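 also: 0% = agonist challenge alone and 100% = reference antagonist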
Target sequence (O43613 whole entry, looked up): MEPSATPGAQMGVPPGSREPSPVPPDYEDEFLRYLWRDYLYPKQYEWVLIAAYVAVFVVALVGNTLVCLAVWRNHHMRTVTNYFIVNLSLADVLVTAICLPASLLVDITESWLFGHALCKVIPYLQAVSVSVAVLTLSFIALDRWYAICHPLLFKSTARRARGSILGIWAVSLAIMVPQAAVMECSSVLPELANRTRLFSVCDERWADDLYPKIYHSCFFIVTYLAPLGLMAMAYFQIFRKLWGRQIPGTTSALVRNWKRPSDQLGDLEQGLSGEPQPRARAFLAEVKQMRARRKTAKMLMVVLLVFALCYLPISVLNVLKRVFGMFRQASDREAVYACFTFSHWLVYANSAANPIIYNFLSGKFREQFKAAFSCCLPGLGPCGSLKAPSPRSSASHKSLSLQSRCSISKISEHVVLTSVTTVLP
OXTR ag: human OXTR agonists, primary screen, fluorescence, CHO-OTR cells, Fluo-8 calcium; Fluo-8 calcium fluorescence; normalized: DMSO 0%, oxytocin 100%; activation, % at 3 µM; actives 0.32% (n = 320,000); AID 2435, 2010; Oxytocin receptor (Homo sapiens), P30559;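 active = activation above the mean of all tested compounds plus 3 SD, cutoff set per screening run, cut at about 20% in these data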;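 also: peak over basal fluorescence ratio from a 100 s FLIPR kinetic read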
OX1R antag-2: OX1R (HCRTR1) antagonists, primary screen, fluorescence, CHO/OX1R cells, Fluo-8 calcium, orexin A. Orexin/Hypocretin receptor type 1 (Homo sapiens), O43613. Fluo-8 calcium fluorescence. inhibition, % at 5 µM. actives 0.43% (n = 330,000);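 active = inhibition above its plate's threshold, mean inhibition of all tested compounds on the plate plus 3 SD, cut at about 37% in these data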;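 also: 0% = orexin A challenge wells and 100% = SB-334867-A antagonist wells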
CHO parental Ca: ATP-evoked calcium signal inhibitors, parental CHO, primary screen, counter-screen for OX1R antagonist project, cell-based, fluorescence, Fluo-8 calcium dye | parental CHO-K1, ATP-induced calcium, Fluo-8 fluorescence | inhibition, % at 5.6 µM | actives 0.63% (n = 330,000) | AID 463079, 2010;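 active = inhibition above that plate's mean sample inhibition plus 3 SD, cut at about 26% in these data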;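 also: 0% = ATP-challenged DMSO wells and 100% = DMSO wells without ATP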
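Measured by: calcium-sensitive Fluo-8 fluorescence / Test system: CHO parental line / Controls: ATP-challenged DMSO wells low, unchallenged DMSO wells high / Measure: % inhibition / Compound: single nominal dose of 5.6 µM per compound / Replicates: single well per compound, no replicates / Reagent: ATP as calcium-mobilizing challenge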
OXTR potentiate: human OXTR potentiators, primary screen, fluorescence, CHO-OTR cells, Fluo-8 calcium; Fluo-8 calcium fluorescence, potentiator mode; 0% = oxytocin EC15, 100% = EC100; activation, % at 3 µM; actives 0.061% (n = 320,000);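 active = activation above that plate's cutoff, the mean activation of tested compounds plus 3 SD, cut at about 6.6% in these data, passing the limit was not always enough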;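 also: 100% uses oxytocin at 75 nM as the full agonist control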
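test system = CHO-OTR cells, human receptor | compound = single-point 3.0 µM | schedule = 6 min compound pre-incubation at room temperature, 100 s kinetic read | signal = Fluo-8 no-wash calcium dye fluorescence, excitation 470-495 nm, emission 515-575 nm | repeats = single well per compound, singlicate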
Numbers without * were called inactive; x = not tested or not shown. Hits are enriched below; roughly 2.6% of the tested compounds scored in any of these assays.

SMILES	V1aR counter	OX1R antag-1	OXTR ag	OX1R antag-2	CHO parental Ca	OXTR potentiate
COc1ccc(S(=O)(=O)/N=C2\C=C(Nc3ccc(O)cc3)C(=O)c3ccccc32)cc1	-0.6	27.5	-1.0	0.4	-23.3	-7.0
O=C(NCC(c1cccs1)N1CCOCC1)c1cc2ccccc2oc1=O (stereo not given)	1.0	25.9*	0.1	3.2	-21.7	-10.7
CCc1nnc(NC(=O)C2CCCN2S(=O)(=O)c2ccc(C)cc2)s1 (stereo not given)	1.3	44.4	2.6	-35.7	-42.1	-4.1
COC(=O)[C@@]12CCCCN1[C@H](c1ccc(-c3ccc(C(C)=O)cc3)c(OC)c1)[C@@H]1C(=O)N(C)C(=O)[C@@H]12	1.5	23.5	0.3	13.5	11.8	-11.7
Cc1cc(NC(=O)Cc2ccccc2)c2ccccc2n1	7.7	48.4	13.1	35.4	32.8*	-28.6
CC(C)Cn1c(N)c(C(=O)COC(=O)CCc2nc3ccccc3s2)c(=O)n(C)c1=O	10.7	34.8	14.5	40.4	34.1*	-13.2
Cc1nc(C)c(-c2csc(NCc3ccco3)n2)s1	0.6	12.1	-0.1	-9.1	-16.5	-2.7
N/C(=N\OC(=O)Oc1ccccc1)c1ccc([N+](=O)[O-])cc1	0.6	67.5*	1.0	-7.1	3.5	-6.8
COc1ccc(S(=O)(=O)NCc2cccs2)cc1	-0.8	7.1	-0.5	7.3	-4.1	-8.0
COc1ccc(C(=O)NC(C)c2ccncc2)cc1S(=O)(=O)N(C)Cc1ccccc1 (stereo not given)	2.3	1.5	1.0	-9.7	2.6	-2.9
CC1(c2ccc(OC(F)F)cc2)NC(=O)N(CC(=O)Nc2ccc(OC(F)F)cc2)C1=O (stereo not given)	28.1*	-5.0	40.4*	52.5*	35.8*	-16.0
CC(C)n1c2ccccc2c2nnc(SCC(=O)OCN3C(=O)c4ccccc4C3=O)nc21	-0.3	49.6*	-2.3	-0.8	-16.6	-4.7
CCn1c(SCc2nc(-c3ccccc3)no2)nc2ccccc21	1.7	53.9*	-0.1	1.1	-9.9	-2.7
C=CCNC(=O)C(=O)NCC1CCCN1S(=O)(=O)c1cccs1 (stereo not given)	-0.2	2.1	-0.6	-8.7	-10.6	-8.2
CC(c1ccco1)N(C(=O)c1ccccc1NS(=O)(=O)c1cc([N+](=O)[O-])ccc1Cl)c1ccccn1 (stereo not given)	5.4	71.7*	1.4	-14.8	-15.5	-12.0
O=C(O)c1cccc(N2C(=O)c3cccc4c(Cl)ccc(c34)C2=O)c1	0.1	8.5	0.5	-21.7	-5.2	-12.8
COC(=O)c1cc(-c2ccc(S(=O)(=O)N3CCCCC3)cc2)c(C(F)(F)F)s1	0.2	0.1	-2.7	-24.8	-16.9	-13.5
Cc1nc(CN(C)C(=O)CC2C(=O)NCCN2Cc2ccc(-c3ccccc3)cc2)cs1 (stereo not given)	6.4	-0.3	2.9	-31.1	-18.5	-4.6
COc1cc2sc3ccc(-c4ccc(CN5CCOCC5)cc4)cc3c(=O)c2cc1OC	0.4	38.5	1.7	-23.2	-24.8	-0.1
COc1ccc(/C=C/C(=O)OCC(=O)Nc2cccc(S(=O)(=O)NC3=NCCCCC3)c2)cc1	2.2	7.2	4.0	-15.7	-21.8	-9.5
CCCCOCCCN1CC(=O)N2[C@@H](Cc3c([nH]c4ccccc34)C2(C)C)C1=O	6.9	10.0	0.7	-23.3	-26.2	-17.1
O=C(CN1C2CCCC1CC(NC(=O)C1CCCCC1)C2)Nc1ccccc1C(F)(F)F (stereo not given)	2.6	42.0*	-1.1	1.5	-5.8	-11.0
O=C(Nc1cc(C(=O)N2CCN(c3ccccc3O)CC2)ccc1Cl)c1cccs1	0.5	25.4	0.1	-27.7	-19.4	-13.1
Cc1cccn2c(=O)c3cc(C(=O)NC4CCCC4)c(=N)n(CCCN4CCOCC4)c3nc12	-0.5	36.3	0.0	-18.5	-18.5	-1.8
CCN(CC(=O)NC1CCS(=O)(=O)C1)S(=O)(=O)c1ccccc1Cl (stereo not given)	-0.2	-6.8	-0.7	3.0	13.4	-7.1
SMILES	V1aR counter	OX1R antag-1	OXTR ag	OX1R antag-2	CHO parental Ca	OXTR potentiate
CCCCc1nc(NCCO)c(C#N)c2c1CCCC2	-0.8	15.1	-2.2	-39.7	50.1*	-12.4
Cc1ccc(CC(=O)Nc2ncc([N+](=O)[O-])s2)cc1	8.5	40.4*	8.1	-10.2	9.8	-17.2
Cn1nc(C(C)(C)C)cc1C(=O)NCc1ccc(N2CCCC2=O)cc1	7.9	29.9	13.2	19.4	37.3*	-11.4
CC(=O)c1c2c3c(c(Br)ccc3n(C)c1=O)C(=O)c1ccccc1-2	-0.1	55.8*	-1.1	-4.0	-18.3	-2.8
COc1ccc(CNC(=O)C[C@H]2C[C@H](C(=O)N3CCCCC3)[C@@]3(C)c4[nH]c5ccc(Cl)cc5c4CCN3C2=O)cc1OC	x	4.1	x	-26.4	-35.3	x
O=C(Nc1ccccc1N1CCOCC1)c1ccc([N+](=O)[O-])s1	-0.1	30.9*	-0.3	-32.1	-19.1	-1.7
Cc1cccc(C)c1NC(=O)CN(c1ccccn1)S(=O)(=O)c1ccccc1	0.9	16.4	0.2	-14.8	24.7*	-1.9
Nn1c(SCC(=O)Nc2ccccc2F)nnc1-c1cccs1	-0.6	14.2	-1.1	-14.2	2.3	-3.2
COC1=CC(=O)c2ccccc2C1=O	2.0	92.4*	0.9	8.6	-3.1	-3.7
COc1ccc(CCNc2ccc(N3C(=O)CC(C)C3=O)cc2[N+](=O)[O-])cc1OC (stereo not given)	11.4	58.6	18.3	27.8	54.5*	-15.9
CSCCC(NC(=O)c1ccccc1)C(=O)OCC(=O)NCc1ccco1 (stereo not given)	-0.4	1.6	-0.7	-26.2	-21.2	1.0
COc1ccc(C2=NO[C@@H]3C(=O)N(c4ccc5c(c4)OCCO5)C(=O)[C@H]23)cc1OC	4.2	0.4	6.3	-15.2	-5.7	-0.8
O=C(COc1ccc2ccccc2c1Br)Nc1cccnc1	8.0	1.5	5.0	-5.8	-13.7	-14.0
CCCNC1=C(N(C(C)=O)c2cccc(F)c2)C(=O)c2ccccc2C1=O	-1.0	68.0*	-1.0	-16.9	-5.1	0.6
N=c1c(C(=O)NC2CCCCC2)cc2c(=O)n3ccccc3nc2n1CCc1ccccc1	-0.4	31.2	-0.4	-1.0	-4.5	-2.7
Cc1ccc(Nc2ccc([N+](=O)[O-])nc2[N+](=O)[O-])cc1	-0.2	62.1*	-1.3	2.3	-7.7	-1.1
CCOC(=O)c1c(C)[nH]c(C)c1S(=O)(=O)N(C)CC(=O)Nc1ccccc1F	7.1	10.7	-0.4	-2.8	0.5	-0.3
O=C(CSc1n[nH]c(=O)n1C1CC1)Nc1cc(Cl)ccc1Oc1ccccc1	7.4	48.5	7.4	20.5	32.7*	-27.9
CN(C)c1ncc(S(=O)(=O)c2ccc(Cl)cc2)c(-c2ccc(Cl)cc2Cl)n1	0.7	11.0	-0.8	-15.4	-3.0	-7.4
Cc1cc(C)n2nc(-c3sccc3-n3c(C)ccc3C)cc2n1	-0.2	76.2*	-2.5	33.2	-16.2	-2.4
COc1ccc(Cl)cc1NC(=O)c1[nH]c(C)c(C(C)=O)c1C	-0.8	4.8	-0.3	-10.0	-4.0	-5.1
